Experimental data: article PMC2570394 (Diabetes, 2008)
Like-named read-outs stand apart in the source and are kept apart here. Values belong to the compound of their own block, whether it stands above or below them.

What was measured:
[1] = system: diet-induced obese (DIO) mice; conditions: cited from earlier work
rat = conditions: acute intracerebroventricular injection, 3 μg/rat per day; cited from earlier work
DIO rats [2] = type: in vivo, rat; conditions: 6 days
DIO rats [3] = assay: Plasma measurements after central or global CB1 blockade in DIO rats; type: in vivo; conditions: Central CB1 blockade, icv 5 μg/rat per day, 6 days, mean ± SE
In short: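 Diet-induced obese rats (45% high-fat diet, 8 weeks) got test compound 5 μg/rat per day icv for 6 days, alongside vehicle and pair-fed controls. Plasma glucose was measured by the glucose oxidase method, and nonesterified fatty acids by commercial kit. Corticosterone and insulin were measured by double-antibody radioimmunoassay. Means ± SE.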

DIO rats [4] = assay: Triglyceride content in epididymal WAT and plasma of DIO rats; type: in vivo, rat; conditions: 6 days
In short: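 Diet-induced obese rats received test compound for 6 days, either 5 μg/day icv by minipump or 10 mg/kg per day i.p., alongside vehicle and pair-fed groups. Lipids were extracted from epididymal WAT. After the organic solvent was evaporated, triglyceride was measured enzymatically in duplicate. Plasma triglyceride was measured by commercial kit. n=5–7, means ± SE.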

DIO rats [5] = type: in vivo, rat
In short: (§1)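 Lean or diet-induced obese rats received 6-day treatment with vehicle and pair-fed controls. Epididymal WAT and liver were freeze-clamped and kept at −80°C. Real-time qPCR used SYBR Green, ~70 ng template cDNA and primers at 0.5 μmol/l final. Relative levels came from a standard curve and were normalised to ribosomal protein S29 in WAT and cyclophilin A in liver. n=5–7, means ± SE.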

Zucker rats = conditions: cited from earlier work
normal rats [6] = assay: Quantitative RT-PCR of lipid metabolism enzymes in WAT and liver of lean rats; type: in vivo, rat; conditions: 6 days
In short: as §1

[7] = system: isolated soleus muscle of ob/ob mice; conditions: cited from earlier work
obese Zucker rats = conditions: 30 mg/kg, 8 weeks; cited from earlier work
[8] = type: in vivo, mice (C57BL/6J; conditions: male, C57BL/6J, mouse, ip, 10 mg/kg
normal rats [9] = assay: Food intake and body weight during 6-day CB1 antagonist infusion in lean rats; type: in vivo, rat; conditions: 6 days; for body weight / food intake: lean rats
In short: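 Rats on standard chow received test compound for 6 days, either 3 or 5 μg/rat per day icv or 5 μg/rat per day s.c. Both routes used osmotic minipumps. Vehicle was isotonic saline with 0.3% Tween 80. Icv cannula placement was checked by drinking response to icv angiotensin II (5 ng/μl). Vehicle pair-fed rats got the treated group's daily intake before dark onset. Food intake and body weight were recorded daily. n=5–7, means ± SE.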

DIO rats [10] = type: in vivo, rat; conditions: 6 days; remark: listed apart in the source
In short: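 Male Sprague-Dawley rats were fed a 45% high-fat diet for 8 weeks, then given vehicle or test compound for 6 days, with a vehicle pair-fed group. They were fasted overnight and anaesthetised with pentobarbital 50 mg/kg i.p. Clamps were run basal and insulin-stimulated (200 mU/ml) with D-[U-14C]glucose infusion (5 μCi/ml). A 2-deoxy-D-[1-3H]glucose bolus (30 μCi/rat) followed, and tissue 2-DG-6-P gave a utilisation index in ng/min/mg. n=5–7.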

CB1 receptor = conditions: by reducing food intake and increasing energy expenditure and fat oxidation; cited from earlier work
[11] = intracerebroventricular 5 μg/rat per day
[12] = ip 10 mg/kg, 6 days, independent of hypophagia
[13] = normal rats, icv 5 μg/day, similar in vehicle pair-fed group
[14] = intracerebroventricular 3 μg/rat per day
[15] = peripheral 5 μg/rat per day via subcutaneous minipumps

Cmax ([8]; brain): 1010 ± 384 ng/g | concentration at 25.1 h ([8]; brain): 186 ± 37.5 ng/g | half-life ([8]; brain): 9.44 h | Cmax ([8]; serum): 258 ± 58.9 ng/mL | concentration at 25.1 h ([8]; serum): 20.5 ± 9.25 ng/mL | half-life ([8]; serum): 6.33 h
Structure (SMILES): Cc1c(C(=O)NN2CCCCC2)nn(-c2ccc(Cl)cc2Cl)c1-c1ccc(Cl)cc1 [SR141716, Rimonabant]
body weight [1]: maintained reduction | food intake [1]: transient suppression | food intake (rat): decreases | decrease in food intake (DIO rats [2]; [11]): 31% | body weight (DIO rats [2]; intracerebroventricular 5 μg/rat per day, mimicked by pair feeding): loss of body weight | decrease in food consumption (DIO rats [2]; intraperitoneal 10 mg/kg per day, P < 0.01): 40% | Corticosterone (plasma) (DIO rats [3]): 59.77 ± 7.26 ng/mL | Glucose (plasma) (DIO rats [3]): 3.78 ± 0.12 mmol/L | Insulin (plasma) (DIO rats [3]): 0.58 ± 0.12 ng/mL | Nonesterified fatty acids (plasma) (DIO rats [3]): 0.66 ± 0.13 mmol/L | triglyceride levels in WAT (DIO rats [4]; icv 5 μg/day): did not modify | triglyceride levels in plasma (DIO rats [4]; icv 5 μg/day): did not modify | WAT triglyceride content (DIO rats [4]; ip 10 mg/kg, not observed in vehicle pair-fed group): decreased | expression of hormone-sensitive lipase and adipose triglyceride lipase (DIO rats [5]; WAT, drug treatment (data not shown)): not modified | WAT CPT-1 expression (DIO rats [5]; icv 5 μg/day, 6 days): trend toward an increase | WAT SCD-1 expression (DIO rats [5]; icv 5 μg/day, 6 days, also present in pair-fed group): decrease | liver SCD-1 expression (DIO rats [5]; icv 5 μg/day, 6 days, similar decrease in vehicle pair-fed animals): decreased | liver gene expression of lipid metabolism enzymes (DIO rats [5]; ip 10 mg/kg, 6 days): No modification | liver expression of glucose-6-phosphatase (DIO rats [5]; ip 10 mg/kg, 6 days, also in vehicle pair-fed group): marked decrease | WAT CPT-1 expression (DIO rats [5]; [12]): increase | WAT SCD-1 expression (DIO rats [5]; [12]): decrease | body weight (Zucker rats): maintained reduction | food intake (Zucker rats): transient suppression | WAT mRNA expression of lipid metabolism enzymes (normal rats [6]; lean rats, 5 μg/rat per day given peripherally): no change | liver gene expression of key enzymes regulating triglyceride metabolism (normal rats [6]; lean rats, icv 5 μg/day): No significant difference | WAT expression of CPT-1 (normal rats [6]; [13]): increased | WAT expression of genes promoting lipogenesis and triglyceride storage (FAS, SCD-1, ACCα, LPL) (normal rats [6]; [13]): markedly reduced | glucose uptake [7]: increases | hepatic lipid metabolism (obese Zucker rats): food intake–independent effect | body weight (normal rats [9]; [14]): no effect | food intake (normal rats [9]; [14]): no effect | body weight (normal rats [9]; [11]): loss of body weight | body weight (normal rats [9]; [15]): unable to detect changes | food intake (normal rats [9]; [15]): unable to detect changes | decrease in food intake (normal rats [9]; normal rats, intracerebroventricular 5 μg/rat per day): 17% | overall insulin sensitivity (DIO rats [10]; icv 5 μg/day): failed to elicit any change | glucose infusion rate (GIR) (DIO rats [10]; icv 5 μg/day, vs vehicle): identical | glucose uptake in skeletal muscle and WAT (DIO rats [10]; icv 5 μg/day, vs vehicle): identical | hepatic glucose production (HGP) (DIO rats [10]; icv 5 μg/day, vs vehicle): identical | overall insulin sensitivity (DIO rats [10]; ip 10 mg/kg): enhanced | hepatic glucose production (HGP) (DIO rats [10]; ip 10 mg/kg, comparable in vehicle pair-fed rats): suppressed | glucose utilization by adipose tissue (DIO rats [10]; ip 10 mg/kg, food-independent effect): increased | glucose infusion rate (GIR) (DIO rats [10]; ip 10 mg/kg, similar increase in vehicle pair-fed group): higher

Structure (SMILES): C[C@H](NC(=O)C(C)(C)Oc1ccc(C(F)(F)F)cn1)[C@@H](Cc1ccc(Cl)cc1)c1cccc(C#N)c1 [taranabant]
body weight (CB1 receptor): weight loss
